Measured values reported in the M2OR odorant receptor database.

Legend:
Settings in all cases: stereoisomer not certain
UniProt Q8VGJ5 = biological target: T1, UniProt Q8VGJ5
T1 sequence (whole entry): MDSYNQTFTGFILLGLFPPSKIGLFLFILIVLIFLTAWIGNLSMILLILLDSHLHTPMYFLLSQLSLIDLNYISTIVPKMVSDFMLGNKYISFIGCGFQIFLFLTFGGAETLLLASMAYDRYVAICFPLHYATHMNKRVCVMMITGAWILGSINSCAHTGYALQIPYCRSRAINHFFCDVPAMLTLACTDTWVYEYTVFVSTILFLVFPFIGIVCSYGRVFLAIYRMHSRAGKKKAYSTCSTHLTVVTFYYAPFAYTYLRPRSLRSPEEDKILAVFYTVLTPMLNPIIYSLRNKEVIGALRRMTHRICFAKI
Method in brief: (§1)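 Transient luciferase assays in mammalian cell lines were common, though methods varied by source. The values come from published papers and their supplementary material, with extra details from the original authors when needed. Responsive refers to a measured signal the original authors judged statistically different from baseline, and non-responsive (inactive) to the remainder.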

UniProt Q8VGL0 = biological target: T2, UniProt Q8VGL0
T2 sequence (whole entry): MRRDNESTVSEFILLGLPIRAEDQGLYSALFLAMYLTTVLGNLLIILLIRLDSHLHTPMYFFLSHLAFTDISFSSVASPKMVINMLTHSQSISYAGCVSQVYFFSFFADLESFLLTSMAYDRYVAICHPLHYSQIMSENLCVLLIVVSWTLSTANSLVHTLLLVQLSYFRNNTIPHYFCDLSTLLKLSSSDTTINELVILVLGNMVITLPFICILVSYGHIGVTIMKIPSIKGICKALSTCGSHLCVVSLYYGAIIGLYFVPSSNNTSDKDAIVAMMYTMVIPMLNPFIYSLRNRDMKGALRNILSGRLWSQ
Method in brief: as §1

UniProt Q8VGL7 = biological target: T3, UniProt Q8VGL7
T3 sequence (whole entry): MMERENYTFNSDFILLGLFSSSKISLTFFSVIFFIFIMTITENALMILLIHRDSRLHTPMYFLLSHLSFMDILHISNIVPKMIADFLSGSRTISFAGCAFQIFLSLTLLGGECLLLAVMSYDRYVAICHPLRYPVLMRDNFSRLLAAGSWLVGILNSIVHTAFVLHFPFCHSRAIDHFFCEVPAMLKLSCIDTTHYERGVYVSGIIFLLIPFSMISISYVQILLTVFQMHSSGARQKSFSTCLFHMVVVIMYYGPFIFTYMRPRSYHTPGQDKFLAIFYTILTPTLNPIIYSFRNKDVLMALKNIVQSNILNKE
Method in brief: as §1

UniProt Q8VGM2 = biological target: T4, UniProt Q8VGM2
T4 sequence (whole entry): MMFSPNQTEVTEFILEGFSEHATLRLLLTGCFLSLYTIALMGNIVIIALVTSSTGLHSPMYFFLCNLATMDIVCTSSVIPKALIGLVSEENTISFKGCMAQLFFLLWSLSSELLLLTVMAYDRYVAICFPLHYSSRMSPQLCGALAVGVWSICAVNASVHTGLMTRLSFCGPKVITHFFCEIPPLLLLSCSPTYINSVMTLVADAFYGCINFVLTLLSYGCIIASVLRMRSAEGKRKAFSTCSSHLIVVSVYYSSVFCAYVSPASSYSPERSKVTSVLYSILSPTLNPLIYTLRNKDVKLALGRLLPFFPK
Method in brief: as §1

UniProt Q8VGP6 = biological target: T5, UniProt Q8VGP6
T5 sequence (whole entry): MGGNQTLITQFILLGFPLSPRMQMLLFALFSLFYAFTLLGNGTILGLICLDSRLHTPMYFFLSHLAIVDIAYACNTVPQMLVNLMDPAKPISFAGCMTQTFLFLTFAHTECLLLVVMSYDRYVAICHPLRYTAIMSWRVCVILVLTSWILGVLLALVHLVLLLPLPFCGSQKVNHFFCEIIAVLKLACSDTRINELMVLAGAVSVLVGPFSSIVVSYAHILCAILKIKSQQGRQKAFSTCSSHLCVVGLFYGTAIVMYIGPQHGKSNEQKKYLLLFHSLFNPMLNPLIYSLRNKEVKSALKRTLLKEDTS
Method in brief: as §1

UniProt Q8VGQ3 = biological target: T6, UniProt Q8VGQ3
T6 sequence (whole entry): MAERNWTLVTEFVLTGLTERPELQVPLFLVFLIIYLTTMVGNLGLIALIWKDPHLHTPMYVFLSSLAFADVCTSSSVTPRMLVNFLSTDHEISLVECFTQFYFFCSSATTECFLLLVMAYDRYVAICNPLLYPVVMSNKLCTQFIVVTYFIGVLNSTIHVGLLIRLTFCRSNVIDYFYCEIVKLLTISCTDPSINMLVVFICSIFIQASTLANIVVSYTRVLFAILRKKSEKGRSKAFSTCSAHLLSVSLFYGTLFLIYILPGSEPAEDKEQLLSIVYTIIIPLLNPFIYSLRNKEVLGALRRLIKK
Method in brief: as §1

UniProt Q8VGT4 = biological target: T7, UniProt Q8VGT4
T7 sequence (whole entry): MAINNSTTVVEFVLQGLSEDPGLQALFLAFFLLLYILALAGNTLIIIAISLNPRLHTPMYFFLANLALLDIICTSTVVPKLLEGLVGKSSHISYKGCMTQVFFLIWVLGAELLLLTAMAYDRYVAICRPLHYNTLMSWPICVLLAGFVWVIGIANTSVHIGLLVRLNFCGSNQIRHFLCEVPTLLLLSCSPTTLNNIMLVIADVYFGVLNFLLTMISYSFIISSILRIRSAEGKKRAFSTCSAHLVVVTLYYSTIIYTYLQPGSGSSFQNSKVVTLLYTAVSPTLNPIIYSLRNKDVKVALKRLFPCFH
Method in brief: as §1

UniProt Q8VGV1 = biological target: T8, UniProt Q8VGV1
T8 sequence (whole entry): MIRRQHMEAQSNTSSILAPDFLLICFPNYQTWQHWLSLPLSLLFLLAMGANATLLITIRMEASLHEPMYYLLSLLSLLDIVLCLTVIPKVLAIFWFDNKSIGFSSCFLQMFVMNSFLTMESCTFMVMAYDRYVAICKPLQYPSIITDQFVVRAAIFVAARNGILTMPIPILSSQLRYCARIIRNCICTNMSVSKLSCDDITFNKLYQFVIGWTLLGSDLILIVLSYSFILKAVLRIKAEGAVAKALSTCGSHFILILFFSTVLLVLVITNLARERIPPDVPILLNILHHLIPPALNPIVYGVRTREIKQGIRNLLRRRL
Method in brief: as §1

UniProt Q8VGX5 = biological target: T9, UniProt Q8VGX5
T9 sequence (whole entry): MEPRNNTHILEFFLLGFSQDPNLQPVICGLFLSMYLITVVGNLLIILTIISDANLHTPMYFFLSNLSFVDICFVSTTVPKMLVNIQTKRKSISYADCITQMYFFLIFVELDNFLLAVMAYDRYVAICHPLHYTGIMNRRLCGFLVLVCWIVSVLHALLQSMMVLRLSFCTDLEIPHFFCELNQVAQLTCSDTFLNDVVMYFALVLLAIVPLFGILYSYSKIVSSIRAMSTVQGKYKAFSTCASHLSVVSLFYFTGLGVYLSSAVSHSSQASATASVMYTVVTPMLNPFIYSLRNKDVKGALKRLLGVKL
Method in brief: as §1

UniProt Q8VGX8 = biological target: T10, UniProt Q8VGX8
T10 sequence (whole entry): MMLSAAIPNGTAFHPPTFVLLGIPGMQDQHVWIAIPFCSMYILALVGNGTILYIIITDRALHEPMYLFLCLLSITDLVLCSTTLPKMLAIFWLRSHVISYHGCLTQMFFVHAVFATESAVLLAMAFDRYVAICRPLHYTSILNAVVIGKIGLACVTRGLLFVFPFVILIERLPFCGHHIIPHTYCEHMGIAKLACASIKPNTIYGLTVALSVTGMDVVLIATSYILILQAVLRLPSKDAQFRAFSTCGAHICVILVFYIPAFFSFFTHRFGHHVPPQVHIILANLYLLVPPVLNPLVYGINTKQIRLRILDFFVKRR
Method in brief: as §1

UniProt Q8VGY6 = biological target: T11, UniProt Q8VGY6
T11 sequence (whole entry): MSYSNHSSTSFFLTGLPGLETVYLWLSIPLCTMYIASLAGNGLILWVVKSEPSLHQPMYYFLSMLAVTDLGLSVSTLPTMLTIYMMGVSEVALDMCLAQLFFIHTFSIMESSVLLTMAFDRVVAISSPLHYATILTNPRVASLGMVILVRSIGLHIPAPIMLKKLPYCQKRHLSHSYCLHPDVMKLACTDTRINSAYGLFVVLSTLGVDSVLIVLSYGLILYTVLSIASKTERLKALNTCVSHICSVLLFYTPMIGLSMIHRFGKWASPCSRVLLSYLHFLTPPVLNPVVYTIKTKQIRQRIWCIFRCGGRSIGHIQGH
Method in brief: as §1

UniProt Q8VGZ2 = biological target: T12, UniProt Q8VGZ2
T12 sequence (whole entry): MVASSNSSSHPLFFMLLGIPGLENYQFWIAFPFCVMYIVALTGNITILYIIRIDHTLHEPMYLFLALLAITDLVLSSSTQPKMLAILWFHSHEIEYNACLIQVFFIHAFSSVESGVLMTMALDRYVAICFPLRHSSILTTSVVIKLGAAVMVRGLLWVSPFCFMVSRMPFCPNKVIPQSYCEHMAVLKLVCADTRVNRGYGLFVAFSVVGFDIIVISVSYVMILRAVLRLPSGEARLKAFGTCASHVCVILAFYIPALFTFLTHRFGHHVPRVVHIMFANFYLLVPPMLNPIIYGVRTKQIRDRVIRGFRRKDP
Method in brief: as §1

UniProt Q8VGZ7 = biological target: T13, UniProt Q8VGZ7
T13 sequence (whole entry): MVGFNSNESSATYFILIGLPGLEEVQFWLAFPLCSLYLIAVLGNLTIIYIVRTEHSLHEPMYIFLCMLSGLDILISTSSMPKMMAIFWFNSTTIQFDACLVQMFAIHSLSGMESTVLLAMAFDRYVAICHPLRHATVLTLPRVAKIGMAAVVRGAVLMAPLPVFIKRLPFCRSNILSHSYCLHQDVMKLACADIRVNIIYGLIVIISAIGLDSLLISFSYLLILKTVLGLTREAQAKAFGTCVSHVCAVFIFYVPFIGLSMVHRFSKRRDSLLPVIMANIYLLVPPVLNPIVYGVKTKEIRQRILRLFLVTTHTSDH
Method in brief: as §1

UniProt Q8VH10 = biological target: T14, UniProt Q8VH10
T14 sequence (whole entry): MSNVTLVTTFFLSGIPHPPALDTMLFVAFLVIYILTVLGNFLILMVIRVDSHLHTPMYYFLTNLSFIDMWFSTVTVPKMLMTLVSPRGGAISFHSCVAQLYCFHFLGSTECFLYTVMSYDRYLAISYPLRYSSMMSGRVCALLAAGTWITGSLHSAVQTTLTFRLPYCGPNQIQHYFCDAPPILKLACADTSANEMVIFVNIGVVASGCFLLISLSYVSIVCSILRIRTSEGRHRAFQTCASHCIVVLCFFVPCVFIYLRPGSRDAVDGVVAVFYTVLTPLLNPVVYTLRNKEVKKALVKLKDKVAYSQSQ
Method in brief: as §1

UniProt Q8VH20 = biological target: T15, UniProt Q8VH20
T15 sequence (whole entry): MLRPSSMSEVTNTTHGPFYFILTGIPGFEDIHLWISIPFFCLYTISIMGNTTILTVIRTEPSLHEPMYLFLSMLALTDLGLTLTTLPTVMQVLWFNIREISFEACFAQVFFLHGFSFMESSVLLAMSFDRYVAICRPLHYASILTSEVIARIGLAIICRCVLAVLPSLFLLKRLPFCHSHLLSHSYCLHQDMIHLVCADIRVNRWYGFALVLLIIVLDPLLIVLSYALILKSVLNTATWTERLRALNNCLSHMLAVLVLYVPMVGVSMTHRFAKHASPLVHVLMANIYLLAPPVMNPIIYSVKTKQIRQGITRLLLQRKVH
Method in brief: as §1

Measured: odorant receptor agonist call;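 further: active if original authors judged signal statistically different from baseline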

C=CCc1ccccc1
inactive: UniProt Q8VGJ5 | UniProt Q8VGL0 | UniProt Q8VGL7 | UniProt Q8VGM2 | UniProt Q8VGP6 | UniProt Q8VGQ3 | UniProt Q8VGT4 | UniProt Q8VGV1 | UniProt Q8VGX5 | UniProt Q8VGX8 | UniProt Q8VGY6 | UniProt Q8VGZ2 | UniProt Q8VGZ7 | UniProt Q8VH10 | UniProt Q8VH20
